According to ChEMBL document CHEMBL3232903, “New pyrazolobenzothiazine derivatives as hepatitis C virus NS5B polymerase palm site I inhibitors” (J Med Chem, 2014):

Columns and labels:
[1] = tested on: Hepatitis C virus isolate HC-J4; assay: Inhibition of RNA-dependent RNA polymerase activity of HCV genotype 1b HC-J4 recombinant N-terminal histidine tagged C-terminal 21 aminoacids truncated NS5B polymerase at 50 uM after 1 hr by standard primer dependent elongation assay
Procedure, shortened: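 Recombinant NS5BCΔ21 genotype 1b in a primer-dependent elongation assay. […] IC50 is the concentration halving enzyme activity in vitro; mean ± SD of two independent experiments in duplicate.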

[2] = Inhibition of RNA-dependent RNA polymerase activity of HCV genotype 1b HC-J4 recombinant N-terminal histidine tagged C-terminal 21 aminoacids truncated NS5B polymerase after 1 hr by standard primer dependent elongation assay; set-up: species or system Hepatitis C virus isolate HC-J4
Procedure, shortened: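 Recombinant NS5BCΔ21 genotype 1b in a primer-dependent elongation assay. IC50 is the concentration halving enzyme activity in vitro; mean ± SD of two independent experiments in duplicate.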

Hepatitis C virus = assay: Antiviral activity against HCV genotype 1b I389luc-ubi-neo/NS3-3'/5.1 replicon infected in human Huh5-2 cells assessed as inhibition of virus replication by luciferase assay; format: functional, cell-based, Hepacivirus hominis; details: Huh-5-2
[3] = Cytostatic activity against human Huh5-2 cells carrying HCV genotype 1b I389luc-ubi-neo/NS3-3'/5.1 replicon assessed as reduction in metabolic activity after 72 hrs by MTS assay; format: ADME, cell-based, Huh-5-2; details: for CC50: huh-5-2, 72 h
Procedure, shortened: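 Replicon-bearing Huh-5-2 cells run in parallel with the antiviral read-out; CC50 is the concentration halving MTS bioreduction to formazan, taken as the antimetabolic effect on host cells; mean ± SD from at least three dose–response curves.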

[4] = Cytotoxicity against human Huh5-2 cells carrying HCV genotype 1b I389luc-ubi-neo/NS3-3'/5.1 replicon assessed as cell morphological changes after 72 hrs by microscopic analysis; format: cell-based; details: huh-5-2, 72 h
Procedure, shortened: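 Huh-5-2 replicon cells examined by microscopy for changes in cell morphology after 72 h of compound treatment.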

[5] = Selectivity index, ratio of CC50 for human Huh5-2 cells to EC50 for HCV genotype 1b I389luc-ubi-neo/NS3-3'/5.1 replicon infected in human Huh5-2 cells; set-up: species or system Huh-5-2
[6] = Induction of steatosis in human Huh-9-13 cells assessed as intracellular accumulation of […] lipids at 100 uM by Nile Red staining; format: cell-based

SMILES | inhibition [1] [%] | IC50 [2] [µM] | EC50 (Hepatitis C virus) [µM] | EC90 (Hepatitis C virus) [µM] | CC50 [3] [µM] | Activity [4] | Ratio CC50/EC50 [5] | CC50 at 72 h [3] [µM] | Activity [6]
CN1c2c(C(=O)Nc3ccc(OCC(N)=O)cc3)nn(-c3cccc(F)c3)c2-c2ccccc2S1(=O)=O | < 50 | > 50 | 15 | 34 | > 192 | Toxic | >13 |  | 
CN1c2c(C(=O)Nc3ccc(NS(C)(=O)=O)cc3)nn(-c3cccc(F)c3)c2-c2ccccc2S1(=O)=O |  |  |  |  |  |  |  | > 370 | 
CN1c2c(C(=O)Nc3ccc(NS(C)(=O)=O)cc3)nn(-c3cccc(Br)c3)c2-c2ccccc2S1(=O)=O | > 50 | 7.7 | 8.3 | 26 | > 166 | Toxic | >20 |  | 
CN1c2c(C(=O)Nc3ccc(NS(C)(=O)=O)cc3)nn(-c3ccc(C(F)(F)F)cc3)c2-c2ccccc2S1(=O)=O | > 50 | 36.3 | 7.3 | 31.2 | > 169 | Toxic | >23 |  | 
COc1ccc(-n2nc(C(=O)Nc3ccc(NS(C)(=O)=O)cc3)c3c2-c2ccccc2S(=O)(=O)N3C)cc1 | < 50 | > 50 | 8.1 | 25 | > 226 | Non-toxic | >28 |  | 
CN1c2c(C(=O)Nc3ccc(NS(C)(=O)=O)cc3)nn(-c3ccc(Cl)c(C(F)(F)F)c3)c2-c2ccccc2S1(=O)=O | < 50 | > 50 | 6.4 |  | > 160 | Toxic | >25 |  | 
CN1c2c(C(=O)Nc3ccc(NS(C)(=O)=O)cc3)nn(-c3ccccc3C(F)(F)F)c2-c2ccccc2S1(=O)=O | < 50 | > 50 | 25 |  | > 169 | Toxic | >7 |  | 
Cc1ccc(-n2nc(C(=O)Nc3ccc(NS(C)(=O)=O)cc3)c3c2-c2ccccc2S(=O)(=O)N3C)cc1 | > 50 | 14.7 | 4.8 | 19.6 | > 186 | Non-toxic | 39 |  | 
CN1c2c(C(=O)Nc3ccc(NS(C)(=O)=O)cc3)nn(-c3ccc(F)c(F)c3)c2-c2ccccc2S1(=O)=O | > 50 | 25.4 | 13.9 |  | 138 | Toxic | 9.9 |  | 
Cc1ccc(-n2nc(C(=O)Nc3ccc(NS(C)(=O)=O)cc3)c3c2-c2ccccc2S(=O)(=O)N3C)cc1C | < 50 | > 50 | 6.2 | 20 | > 181 | Toxic | >29 |  | 
CN1c2c(C(=O)Nc3ccc(NS(C)(=O)=O)cc3)nn(C3CCCCC3)c2-c2ccccc2S1(=O)=O | > 50 | 43 | 4.5 | 11 | 44 | Toxic | 9.7 |  | 
CN1c2c(C(=O)Nc3ccc(NS(C)(=O)=O)cc3)n[nH]c2-c2ccccc2S1(=O)=O | < 50 | > 50 | 88.2 | 65.2 | 155 | Toxic | 2.5 |  | 
CN1c2c(C(=O)Nc3ccc(NS(C)(=O)=O)cc3)nn(-c3cccc(C(F)(F)F)c3)c2-c2ccccc2S1(=O)=O | > 50 | 23.7 | 7.7 | 33.2 | > 211 | Toxic | >28 |  | 
CN1c2c(C(=O)Nc3ccccc3)nn(-c3cccc(F)c3)c2-c2ccccc2S1(=O)=O | < 50 | > 50 | 4.5 |  | 56 | Toxic | 12 |  | 
CN1c2c(NC(=O)c3ccc(NS(C)(=O)=O)cc3)nn(-c3cccc(F)c3)c2-c2ccccc2S1(=O)=O | < 50 | > 50 | 80.8 |  | 160 | Toxic | 2.3 |  | 
CN1c2c(C(=O)Nc3ccc(NS(C)(=O)=O)cc3)nn(-c3ccccc3Br)c2-c2ccccc2S1(=O)=O | > 50 | 26.5 | 12 |  | 107 | Toxic | 8.9 |  | 
CN1c2c(C(=O)Nc3ccc(NS(C)(=O)=O)cc3)nn(-c3ccc(Br)cc3)c2-c2ccccc2S1(=O)=O | > 50 | 12.1 | 7.4 | 21 | > 166 | Toxic | >22 |  | 
Cc1cccc(-n2nc(C(=O)Nc3ccc(NS(C)(=O)=O)cc3)c3c2-c2ccccc2S(=O)(=O)N3C)c1 | > 50 | 21.2 | 5.1 | 11.8 | > 233 | Toxic | >46 |  | 
CN1c2c(C(=O)Nc3ccc(NS(C)(=O)=O)cc3)nn(-c3ccc(Cl)cc3)c2-c2ccccc2S1(=O)=O | > 50 | 7.9 | 8.1 | 23.3 | > 224 | Non-toxic | >28 |  | Toxic
CN1c2c(C(=O)Nc3ccc(NS(C)(=O)=O)cc3)nn(-c3ccc(Cl)c(Cl)c3)c2-c2ccccc2S1(=O)=O | > 50 | 2.7 | 9.7 |  | > 168 | Toxic | >17 |  | 
Cc1ccccc1-n1nc(C(=O)Nc2ccc(NS(C)(=O)=O)cc2)c2c1-c1ccccc1S(=O)(=O)N2C | > 50 | 30.8 | 14.3 |  | > 233 | Toxic | >16 |  | 
Cc1ccc(-n2nc(C(=O)Nc3ccc(NS(C)(=O)=O)cc3)c3c2-c2ccccc2S(=O)(=O)N3C)cc1Cl | > 50 | 8 | 7 | 37 | > 175 | Toxic | >25 |  | 
COc1cccc(-n2nc(C(=O)Nc3ccc(NS(C)(=O)=O)cc3)c3c2-c2ccccc2S(=O)(=O)N3C)c1 | < 50 | > 50 | 11 |  | > 181 | Toxic | >16 |  | 
CN1c2c(C(=O)Nc3ccc(NS(C)(=O)=O)cc3)nn(-c3ccccc3Cl)c2-c2ccccc2S1(=O)=O | > 50 | 17.8 | 7.4 | 20.8 | > 224 | Toxic | >30 |  | 
